# Laboratory results from ChEMBL document CHEMBL5303300, “EUbOPEN Chemogenomics Library - Multiplex” (2023).
# Several values for one entry are separate records, joined by “and”; a condition that tells them apart may be missing. Equal entries are not always repeated.
# How the values were obtained:
# Format in all cases: toxicity, cell-based
# Fibroblast = experiment: Multiplex assay against human fibroblast; details: number of replicates 2
# Outline: (§1)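 Hoechst33342, BioTracker Green Microtubule Cytoskeleton Dye, MitoTracker Red and Annexin V Alexa Fluor 680 were added to live cells at seeding, and imaging on a CQ1 microscope at 37°C and 5% CO2 followed compound addition. Gating by CellPathfinder machine learning separated cells into Hoechst high-intensity objects or normal cells, then normal cells into healthy, pyknosed or fragmented nuclei, then pyknosed cells into mitotic or apoptotic. Per cents of healthy-nucleus cells are reported for the tubulin, mitochondrial-mass and membrane-permeability phenotypes.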
# HEK-293T = experiment: Multiplex assay against HEK293T; details: human, number of replicates 2; outline: as §1
# U2OS = experiment: Multiplex assay against U2OS; details: human, number of replicates 2; outline: as §1
# [1] = 12 h, 1 µM, compound concentration 1 uM
# [2] = 12 h, 10 µM, compound concentration 10 uM
# [3] = 24 h, 1 µM, compound concentration 1 uM
# [4] = 24 h, 10 µM, compound concentration 10 uM
# [5] = 48 h, 1 µM, compound concentration 1 uM
# [6] = 48 h, 10 µM, compound concentration 10 uM
smiles,measurement,setting,value
c1ccc2c(-c3coc4cc(-c5ccc(N6CCNCC6)cc5)cnc34)ccnc2c1,Population Apoptotic (%),Fibroblast; [1],33% and 46%
same,Population Fragmented Nuclei (%),Fibroblast; [1],18%
same,Population Healthy Nuclei (%),Fibroblast; [1],69% and 66%
same,Population Hoechst High Intensity Objects (%),Fibroblast; [1],0%
same,Population Mitochondria Different-Phenotype (%),Fibroblast; [1],0% and 2%
same,Population Mitotic Cells (%),Fibroblast; [1],66% and 53%
same,Population Normal (%),Fibroblast; [1],100%
same,Population Pyknosed Nuclei (%),Fibroblast; [1],16% and 14%
same,Population Tubulin-Different-Phenotype (%),Fibroblast; [1],10% and 15%
same,Total Cell Count,Fibroblast; [1],182 and 274
same,Population Apoptotic (%),Fibroblast; [2],68% and 73%
same,Population Fragmented Nuclei (%),Fibroblast; [2],15% and 7%
same,Population Hoechst High Intensity Objects (%),Fibroblast; [2],0%
same,Population Mitochondria Different-Phenotype (%),Fibroblast; [2],8% and 0%
same,Population Mitotic Cells (%),Fibroblast; [2],31% and 26%
same,Population Normal (%),Fibroblast; [2],100% and 98%
same,Population Pyknosed Nuclei (%),Fibroblast; [2],52% and 91%
same,Population Tubulin-Different-Phenotype (%),Fibroblast; [2],35% and 100%
same,Total Cell Count,Fibroblast; [2],223 and 162
same,Population Apoptotic (%),Fibroblast; [3],44% and 60%
same,Population Healthy Nuclei (%),Fibroblast; [3],73% and 71%
same,Population Hoechst High Intensity Objects (%),Fibroblast; [3],0%
same,Population Mitochondria Different-Phenotype (%),Fibroblast; [3],0% and 2%
same,Population Mitotic Cells (%),Fibroblast; [3],56% and 40%
same,Population Normal (%),Fibroblast; [3],100%
same,Population Pyknosed Nuclei (%),Fibroblast; [3],12% and 11%
same,Population Tubulin-Different-Phenotype (%),Fibroblast; [3],15% and 9%
same,Total Cell Count,Fibroblast; [3],195 and 271
same,Population Apoptotic (%),Fibroblast; [4],77% and 80%
same,Population Fragmented Nuclei (%),Fibroblast; [4],9%
same,Population Hoechst High Intensity Objects (%),Fibroblast; [4],0%
same,Population Mitotic Cells (%),Fibroblast; [4],22% and 19%
same,Population Normal (%),Fibroblast; [4],98% and 100%
same,Population Pyknosed Nuclei (%),Fibroblast; [4],83% and 66%
same,Population Tubulin-Different-Phenotype (%),Fibroblast; [4],80% and 50%
same,Total Cell Count,Fibroblast; [4],163 and 202
same,Population Apoptotic (%),Fibroblast; [5],53% and 48%
same,Population Fragmented Nuclei (%),Fibroblast; [5],16% and 27%
same,Population Healthy Nuclei (%),Fibroblast; [5],76% and 63%
same,Population Mitochondria Different-Phenotype (%),Fibroblast; [5],0%
same,Population Mitotic Cells (%),Fibroblast; [5],46% and 51%
same,Population Normal (%),Fibroblast; [5],100% and 99%
same,Population Pyknosed Nuclei (%),Fibroblast; [5],6% and 8%
same,Population Tubulin-Different-Phenotype (%),Fibroblast; [5],10% and 11%
same,Total Cell Count,Fibroblast; [5],208 and 323
same,Population Apoptotic (%),Fibroblast; [6],84% and 91%
same,Population Fragmented Nuclei (%),Fibroblast; [6],21%
same,Population Healthy Nuclei (%),Fibroblast; [6],28% and 18%
same,Population Hoechst High Intensity Objects (%),Fibroblast; [6],0%
same,Population Mitochondria Different-Phenotype (%),Fibroblast; [6],2% and 7%
same,Population Mitotic Cells (%),Fibroblast; [6],8%
same,Population Normal (%),Fibroblast; [6],99%
same,Population Pyknosed Nuclei (%),Fibroblast; [6],50% and 63%
same,Population Tubulin-Different-Phenotype (%),Fibroblast; [6],44% and 38%
same,Total Cell Count,Fibroblast; [6],171 and 210
same,Population Apoptotic (%),HEK-293T; [1],49% and 54%
same,Population Healthy Nuclei (%),HEK-293T; [1],84% and 87%
same,Population Mitotic Cells (%),HEK-293T; [1],50% and 45%
same,Population Normal (%),HEK-293T; [1],94%
same,Population Pyknosed Nuclei (%),HEK-293T; [1],13% and 10%
same,Population Tubulin-Different-Phenotype (%),HEK-293T; [1],46% and 49%
same,Total Cell Count,HEK-293T; [1],595 and 552
same,Population Apoptotic (%),HEK-293T; [2],75% and 58%
same,Population Healthy Nuclei (%),HEK-293T; [2],32% and 33%
same,Population Mitotic Cells (%),HEK-293T; [2],24% and 41%
same,Population Normal (%),HEK-293T; [2],82% and 84%
same,Population Pyknosed Nuclei (%),HEK-293T; [2],59%
same,Population Tubulin-Different-Phenotype (%),HEK-293T; [2],86% and 81%
same,Total Cell Count,HEK-293T; [2],394 and 507
same,Population Apoptotic (%),HEK-293T; [3],36% and 45%
same,Population Healthy Nuclei (%),HEK-293T; [3],88% and 87%
same,Population Mitotic Cells (%),HEK-293T; [3],63% and 54%
same,Population Normal (%),HEK-293T; [3],95% and 93%
same,Population Pyknosed Nuclei (%),HEK-293T; [3],9%
same,Population Tubulin-Different-Phenotype (%),HEK-293T; [3],34% and 40%
same,Total Cell Count,HEK-293T; [3],920 and 770
same,Population Apoptotic (%),HEK-293T; [4],85% and 72%
same,Population Healthy Nuclei (%),HEK-293T; [4],19% and 24%
same,Population Mitotic Cells (%),HEK-293T; [4],14% and 27%
same,Population Normal (%),HEK-293T; [4],82% and 80%
same,Population Pyknosed Nuclei (%),HEK-293T; [4],71% and 67%
same,Population Tubulin-Different-Phenotype (%),HEK-293T; [4],89% and 87%
same,Total Cell Count,HEK-293T; [4],387 and 484
same,Population Apoptotic (%),HEK-293T; [5],13% and 18%
same,Population Healthy Nuclei (%),HEK-293T; [5],90% and 89%
same,Population Mitotic Cells (%),HEK-293T; [5],86% and 81%
same,Population Normal (%),HEK-293T; [5],93% and 92%
same,Population Pyknosed Nuclei (%),HEK-293T; [5],4% and 5%
same,Population Tubulin-Different-Phenotype (%),HEK-293T; [5],18% and 22%
same,Total Cell Count,HEK-293T; [5],1932 and 1615
same,Population Apoptotic (%),HEK-293T; [6],90% and 79%
same,Population Healthy Nuclei (%),HEK-293T; [6],11% and 23%
same,Population Mitotic Cells (%),HEK-293T; [6],9% and 20%
same,Population Normal (%),HEK-293T; [6],81% and 79%
same,Population Pyknosed Nuclei (%),HEK-293T; [6],74% and 64%
same,Population Tubulin-Different-Phenotype (%),HEK-293T; [6],86% and 91%
same,Total Cell Count,HEK-293T; [6],372 and 450
same,Population Healthy Nuclei (%),U2OS; [1],82% and 84%
same,Population Mitochondria Different-Phenotype (%),U2OS; [1],0% and 2%
same,Population Normal (%),U2OS; [1],100%
same,Population Pyknosed Nuclei (%),U2OS; [1],0% and 10%
same,Population Tubulin-Different-Phenotype (%),U2OS; [1],84% and 81%
same,Population Apoptotic (%),U2OS; [2],93% and 90%
same,Population Healthy Nuclei (%),U2OS; [2],0% and 6%
same,Population Mitochondria Different-Phenotype (%),U2OS; [2],100% and 75%
same,Population Mitotic Cells (%),U2OS; [2],6% and 10%
same,Population Normal (%),U2OS; [2],100% and 98%
same,Population Pyknosed Nuclei (%),U2OS; [2],95% and 60%
same,Population Tubulin-Different-Phenotype (%),U2OS; [2],100%
same,Total Cell Count,U2OS; [2],163 and 67
same,Population Apoptotic (%),U2OS; [3],100% and 76%
same,Population Healthy Nuclei (%),U2OS; [3],91% and 82%
same,Population Mitochondria Different-Phenotype (%),U2OS; [3],0%
same,Population Mitotic Cells (%),U2OS; [3],0% and 23%
same,Population Normal (%),U2OS; [3],100%
same,Population Pyknosed Nuclei (%),U2OS; [3],2% and 10%
same,Population Tubulin-Different-Phenotype (%),U2OS; [3],81% and 82%
same,Population Apoptotic (%),U2OS; [4],92% and 87%
same,Population Healthy Nuclei (%),U2OS; [4],0% and 4%
same,Population Mitotic Cells (%),U2OS; [4],7% and 12%
same,Population Normal (%),U2OS; [4],98% and 97%
same,Population Pyknosed Nuclei (%),U2OS; [4],93% and 56%
same,Population Tubulin-Different-Phenotype (%),U2OS; [4],100% and 66%
same,Total Cell Count,U2OS; [4],160 and 71
same,Population Apoptotic (%),U2OS; [5],75%
same,Population Healthy Nuclei (%),U2OS; [5],83% and 84%
same,Population Mitochondria Different-Phenotype (%),U2OS; [5],0%
same,Population Mitotic Cells (%),U2OS; [5],25%
same,Population Normal (%),U2OS; [5],100%
same,Population Pyknosed Nuclei (%),U2OS; [5],6% and 10%
same,Population Tubulin-Different-Phenotype (%),U2OS; [5],87%
same,Population Apoptotic (%),U2OS; [6],91%
same,Population Healthy Nuclei (%),U2OS; [6],8% and 1%
same,Population Mitotic Cells (%),U2OS; [6],8%
same,Population Normal (%),U2OS; [6],98%
same,Population Pyknosed Nuclei (%),U2OS; [6],39% and 87%
same,Population Tubulin-Different-Phenotype (%),U2OS; [6],57% and 100%
same,Total Cell Count,U2OS; [6],87 and 164
